Bioassay records deposited in PubChem by several laboratories.
Most compounds without a hit are left out; they make up all but 2.7% or so of the library.
Wee1 stabilizer: Wee1 degradation inhibitors, primary screen, cell-based, HeLa, Wee1K328M-luciferase, luminescence; 1.2% of 220,000 active; HeLa Luc-Wee1K328M stability; 100% = proteasome inhibitor MG132 effect; Wee1-like protein kinase (Homo sapiens), P30291; reporter increase, % at 5 µM;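 active means activation above the mean of all tested compounds plus 3 SD, set per screening run, cut at about 8.8% in these data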;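 further: cells exposed to compound for 20 h before luminescence read; 0% = DMSO alone and 100% = MG132 at 30 µM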
Target sequence (P30291 whole entry K328M): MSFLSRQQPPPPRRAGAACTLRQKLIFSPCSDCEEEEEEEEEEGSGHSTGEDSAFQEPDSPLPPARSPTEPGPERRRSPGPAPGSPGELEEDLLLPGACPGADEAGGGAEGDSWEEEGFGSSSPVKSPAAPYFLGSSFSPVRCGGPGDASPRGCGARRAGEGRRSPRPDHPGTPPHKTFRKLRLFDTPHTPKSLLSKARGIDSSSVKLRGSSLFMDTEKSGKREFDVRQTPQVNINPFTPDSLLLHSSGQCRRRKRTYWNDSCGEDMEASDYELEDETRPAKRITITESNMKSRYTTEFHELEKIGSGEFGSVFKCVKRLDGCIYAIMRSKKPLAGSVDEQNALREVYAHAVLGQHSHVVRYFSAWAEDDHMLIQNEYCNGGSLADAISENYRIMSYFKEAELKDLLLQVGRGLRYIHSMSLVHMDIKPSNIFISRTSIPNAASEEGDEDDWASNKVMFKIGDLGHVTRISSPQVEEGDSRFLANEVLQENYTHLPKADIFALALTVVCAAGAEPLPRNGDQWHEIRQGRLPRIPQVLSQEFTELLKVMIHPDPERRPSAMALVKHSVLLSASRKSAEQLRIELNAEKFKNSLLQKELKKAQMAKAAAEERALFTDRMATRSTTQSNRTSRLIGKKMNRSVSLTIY
14-3-3 Bad PPI: inhibitors of 14-3-3 zeta/Bad binding, primary screen, biochemical, TR-FRET, bovine 14-3-3 zeta; 14-3-3 protein zeta/delta (Bos taurus), P63103; TR-FRET 14-3-3zeta/Dy647-pBad peptide displacement, 1 h; inhibition, % at 21.7 µM; 0.71% of 220,000 active;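 active means inhibition above about 70%, limit read from the data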;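 further: 0% = full 14-3-3 plus peptide FRET controls and 100% = background without 14-3-3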
MDM2 E3 inh: MDM2-luciferase reporter signal enhancers, primary screen, MDM2 E3 ligase inhibitor project, cell-based, luminescence, 1536-well; cell-based MDM2 ubiquitination luciferase reporter, 2 h; 0 = plate control, 100 = twice control, blank-subtracted; E3 ubiquitin-protein ligase Mdm2 (Homo sapiens), Q00987; 0.11% of 210,000 active; signal enhancement, % at 5 µM; AID 1230, 2008;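 active means signal enhancement of 30% or more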;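 further: luminescence tracks abundance of the self-degrading MDM2-luciferase fusion protein; higher signal means inhibition of MDM2 E3 ligase activity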
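Assay system: stable mammalian line carrying autodegrading MDM2–luciferase fusion reporter; Input: 2000 cells in each well; Compound dosing: single-point 5 µM; Schedule: 2 h compound exposure at 37 °C; Signal: SteadyLite luciferase luminescence after 15 min room-temperature reagent incubation; Evaluation: % luminescence enhancement versus blank-corrected plate control mean; Benchmarks: plate controls and plate blanks.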
Hck Nef HTS: inhibitors of Nef-activated human Hck kinase, primary screen, biochemical, Z-Lyte FRET, 384-well, Hck-YEEI; 0.68% of 220,000 active; Tyrosine-protein kinase HCK (Homo sapiens), P08631; inhibition, % at 20 µM; Recombinant Hck-YEEI plus Nef, Z-Lyte FRET kinase assay; AID 463187, 2010;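 active means Hck-Nef kinase inhibition above about 50%, limit read from the data; inactive means inhibition below that limit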;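 further: 0% = DMSO with Hck plus Nef and 100% = Hck alone without Nef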
Tb hexokinase: Trypanosoma brucei hexokinase 1 inhibitors, primary screen, biochemical, G6PDH-coupled NADH absorbance, MLSCN library. hexokinase 1 [Trypanosoma brucei]. recombinant TbHK1, G6PDH-coupled NADH A340. inhibition, % at 10 µM. 0.11% of 220,000 active. AID 1430, 2008;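 active means inhibition of 50% or more in the single-dose primary screen; inactive means inhibition below 50%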
* = called active by the depositor.

Results for O=[N+]([O-])c1ccc(-n2cccc2/C=N/Nc2nc(N3CCCCC3)nc(N3CCCCC3)n2)cc1 ?
Wee1 stabilizer: 11*; 14-3-3 Bad PPI: -6; MDM2 E3 inh: -8; Hck Nef HTS: 18; Tb hexokinase: -10

What do the screens show for `O=C(O)c1cccc(NC(=O)C2CC(=O)N(Cc3ccccc3)C2)c1` (stereo not given)?
Wee1 stabilizer: -1; 14-3-3 Bad PPI: 76*; MDM2 E3 inh: -1; Hck Nef HTS: -1; Tb hexokinase: 0

How did Cc1ccn(CC(C)C(=O)O)n1 (stereo not given) do in these assays?
Wee1 stabilizer: 9.6*; 14-3-3 Bad PPI: -1; MDM2 E3 inh: -2; Hck Nef HTS: 21; Tb hexokinase: 3

What do the screens show for `CCC(C)Nc1nc(-c2ccc3c(c2)NC(=O)CO3)cs1` (stereo not given)?
Wee1 stabilizer: 3; 14-3-3 Bad PPI: 81*; Hck Nef HTS: 0; Tb hexokinase: 2

How did CCOCCCNC(=O)CN1C(=O)/C(=C\c2ccc(C)cc2)Sc2ccccc21 do in these assays?
Wee1 stabilizer: 0; 14-3-3 Bad PPI: -13; MDM2 E3 inh: -11; Hck Nef HTS: -1; Tb hexokinase: 4

What do the screens show for `COC(=O)C(C)(C)ONC(=O)Nc1ccccc1[N+](=O)[O-]`?
Wee1 stabilizer: -3; 14-3-3 Bad PPI: 3; MDM2 E3 inh: 3; Hck Nef HTS: -10; Tb hexokinase: -11

What do the screens show for `Cc1cc(C(=O)Nc2ccc(N3CCCCC3)cc2)no1`?
Wee1 stabilizer: 9.1*; 14-3-3 Bad PPI: -3; MDM2 E3 inh: -58; Hck Nef HTS: -7; Tb hexokinase: -15

What do the screens show for `CC1(C)Cn2c(nc(=O)c3c2NCN(CCc2ccccc2)C3)S1`?
Wee1 stabilizer: 1; 14-3-3 Bad PPI: 4; MDM2 E3 inh: -16; Hck Nef HTS: -12; Tb hexokinase: -2

What do the screens show for `C=CCn1c(COc2ccc(Cl)cc2)nnc1SCC(=O)c1c(N)n(C)c(=O)n(C)c1=O`?
Wee1 stabilizer: 10*; 14-3-3 Bad PPI: 33; MDM2 E3 inh: -14; Hck Nef HTS: 38; Tb hexokinase: -7

How did O=C(O)c1cc2ccccc2c2cc(Br)ccc12 do in these assays?
Wee1 stabilizer: 4; 14-3-3 Bad PPI: -1; MDM2 E3 inh: -14; Hck Nef HTS: 0; Tb hexokinase: 4

Results for Cc1ccc(NC(=O)c2ccc3ncsc3c2)cc1S(=O)(=O)N(C)C ?
Wee1 stabilizer: 1; 14-3-3 Bad PPI: 38; Hck Nef HTS: 15; Tb hexokinase: -8

What do the screens show for `CCc1cc2c(CN3CCN(C)CC3)cc(=O)oc2cc1O`?
Wee1 stabilizer: -2; 14-3-3 Bad PPI: -3; MDM2 E3 inh: -14; Hck Nef HTS: 29; Tb hexokinase: -21

How did CCC(C)C(NC(=O)[C@@H](NC(=O)c1ccccc1F)C(C)C)C(=O)OC (stereo not given in full) do in these assays?
Wee1 stabilizer: -1; 14-3-3 Bad PPI: 12; MDM2 E3 inh: -17; Hck Nef HTS: 3; Tb hexokinase: 0

How did COc1ccccc1NC(C#N)c1ccccc1OCc1ccccc1 (stereo not given) do in these assays?
Wee1 stabilizer: 11*; 14-3-3 Bad PPI: 1; MDM2 E3 inh: 0; Hck Nef HTS: 3; Tb hexokinase: 4

Results for COc1cccc(/C=N/NC(=O)CO/N=C(\C)c2cccs2)c1OC ?
Wee1 stabilizer: 10*; 14-3-3 Bad PPI: -1; MDM2 E3 inh: -4; Hck Nef HTS: 2; Tb hexokinase: 5

What do the screens show for `CCCCCCC(=O)Nc1ccc(C(=O)N2CCCC2)cc1`?
Wee1 stabilizer: -1; 14-3-3 Bad PPI: 5; MDM2 E3 inh: -6; Hck Nef HTS: -2; Tb hexokinase: -5

What do the screens show for `N#CN=C1CCCCCN1CC(N)=O`?
Wee1 stabilizer: 0; 14-3-3 Bad PPI: 3; MDM2 E3 inh: -21; Hck Nef HTS: 2; Tb hexokinase: 6

How did Oc1ccc(/C=N/Nc2nc(-c3ccc(Cl)cc3)cc(C(F)(F)F)n2)cc1 do in these assays?
Wee1 stabilizer: 10*; 14-3-3 Bad PPI: 0; MDM2 E3 inh: -7; Hck Nef HTS: -2; Tb hexokinase: -7

How did CC(C)OCc1c(C(=O)Nc2nccs2)oc2ccccc12 do in these assays?
Wee1 stabilizer: 11*; 14-3-3 Bad PPI: 4; MDM2 E3 inh: -2; Hck Nef HTS: 5; Tb hexokinase: -6

Results for Cc1c(NC(=O)Nc2ccc(Cl)c(Cl)c2)sc(=S)n1C ?
Wee1 stabilizer: -2; Hck Nef HTS: -4; Tb hexokinase: 6

How did COc1ccc(NC(=O)C(C)Sc2nnc3c4c(nc(-c5ccc(OC)cc5)n23)CC(C)(C)OC4)cc1 (stereo not given) do in these assays?
Wee1 stabilizer: 0; 14-3-3 Bad PPI: -1; MDM2 E3 inh: -4; Hck Nef HTS: 1; Tb hexokinase: -5

What do the screens show for `CC(C)c1ccc(NC(=O)C2=NNC(=O)CC2)cc1`?
Wee1 stabilizer: 3; 14-3-3 Bad PPI: -1; MDM2 E3 inh: -4; Hck Nef HTS: 11; Tb hexokinase: -17

What do the screens show for `COc1ccc(N2C(=O)C(CN3CCCCC3)C2c2ccccc2)cc1` (stereo not given)?
Wee1 stabilizer: 4; 14-3-3 Bad PPI: 89*; MDM2 E3 inh: 1; Hck Nef HTS: 27; Tb hexokinase: 7

What do the screens show for `Cc1cccc(C2Nc3ccccc3C(=O)N2NC(=O)c2ccc([N+](=O)[O-])cc2)n1` (stereo not given)?
Wee1 stabilizer: -1; 14-3-3 Bad PPI: 74*; MDM2 E3 inh: 7; Hck Nef HTS: 2; Tb hexokinase: -7

Results for CCOc1ccc(Nc2nnc(Cc3ccc(OC)cc3)c(=O)[nH]2)cc1 ?
Wee1 stabilizer: -1; 14-3-3 Bad PPI: -10; MDM2 E3 inh: -13; Hck Nef HTS: 36; Tb hexokinase: 0

What do the screens show for `Cc1ccc(NC(=O)Cn2c(O)c(N=NC(N)=O)c3ccccc32)cc1`?
Wee1 stabilizer: -2; 14-3-3 Bad PPI: -6; Hck Nef HTS: 31; Tb hexokinase: -37

What do the screens show for `CCOC(=O)c1c(CN2CCN(C)CC2)oc2ccc(OC)cc12`?
Wee1 stabilizer: -1; 14-3-3 Bad PPI: 79*; MDM2 E3 inh: -7; Hck Nef HTS: 1; Tb hexokinase: 7

How did COc1ccc(NC(=O)Nc2sc(=S)n(C)c2C)cc1 do in these assays?
Wee1 stabilizer: 12*; 14-3-3 Bad PPI: -3; MDM2 E3 inh: -14; Hck Nef HTS: 28; Tb hexokinase: -9

How did O=c1[nH]cc(N(CCO)CCO)c(=O)[nH]1 do in these assays?
Wee1 stabilizer: 9.5*; 14-3-3 Bad PPI: 0; MDM2 E3 inh: -5; Hck Nef HTS: 15; Tb hexokinase: 7
